ChEMBL document CHEMBL1156470, “Inhibition of the activation of multiple serine proteases with a cathepsin C inhibitor requires sustained exposure to prevent pro-enzyme processing” (J Biol Chem, 2007)
Calls of active or inactive are those of the source. No cut-off for these calls is given here. Non-standard residues stand in square brackets, D forms with d. Residues, ends and D or L forms follow the SMILES beside them. *: point of attachment. Phe(4-I) = N[C@@H](Cc1ccc(I)cc1)C(=O)O; CHN2 = [N-]=[N+]=C*

How the values were obtained:
Dipeptidyl peptidase 1 [1] = biological target: T1, Dipeptidyl peptidase 1 (Homo sapiens, UniProt P53634); assay: Inhibition of human recombinant cathepsin C after 10 mins
T1 sequence (P53634 25-134 limits assumed): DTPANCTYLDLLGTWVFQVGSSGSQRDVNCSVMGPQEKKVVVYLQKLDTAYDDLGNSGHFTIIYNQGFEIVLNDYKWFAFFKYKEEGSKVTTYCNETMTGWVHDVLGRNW
T1 sequence (P53634 231-394 limits assumed): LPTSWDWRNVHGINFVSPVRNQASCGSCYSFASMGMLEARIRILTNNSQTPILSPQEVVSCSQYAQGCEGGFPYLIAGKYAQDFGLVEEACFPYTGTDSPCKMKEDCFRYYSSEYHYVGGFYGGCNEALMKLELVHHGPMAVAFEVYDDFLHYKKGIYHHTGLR
T1 sequence (P53634 395-463 limits assumed): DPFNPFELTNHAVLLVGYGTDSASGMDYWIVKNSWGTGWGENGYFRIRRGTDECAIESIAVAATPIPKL
Summary of the method: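 Recombinant human cathepsin C at 1 nM in 25 mM MES pH 6.0, 50 mM NaCl, 5 mM DTT, with 50 μM Gly-Arg-AMC (twice Km). Enzyme preincubated with inhibitor 10 min, then substrate added, at room temperature. Fluorogenic AMC release.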

Cathepsin B = Cathepsin B (Homo sapiens, UniProt P07858); assay: Inhibition of human recombinant cathepsin B after 10 mins
Cathepsin S = Cathepsin S (Homo sapiens, UniProt P25774); assay: Inhibition of human recombinant cathepsin S after 10 mins
Cathepsin S, sequence (P25774 whole entry): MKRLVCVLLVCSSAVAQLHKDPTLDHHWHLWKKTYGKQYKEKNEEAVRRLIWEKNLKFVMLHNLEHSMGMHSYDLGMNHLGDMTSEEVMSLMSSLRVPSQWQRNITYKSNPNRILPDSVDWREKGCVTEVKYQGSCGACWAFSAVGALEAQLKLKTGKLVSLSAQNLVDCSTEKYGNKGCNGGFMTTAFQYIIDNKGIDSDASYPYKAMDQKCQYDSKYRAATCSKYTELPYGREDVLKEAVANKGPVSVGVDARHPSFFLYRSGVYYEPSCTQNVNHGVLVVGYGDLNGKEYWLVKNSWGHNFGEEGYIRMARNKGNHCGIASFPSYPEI

Neutrophil elastase [2] = biological target: T2, Neutrophil elastase (Mus musculus, UniProt Q3UP87); assay: Inhibition of neutrophil elastase activation in beta-estradiol differentiated mouse EcoM-G cells after 24 hrs; assay type: cell-based
T2 sequence (Q3UP87 whole entry): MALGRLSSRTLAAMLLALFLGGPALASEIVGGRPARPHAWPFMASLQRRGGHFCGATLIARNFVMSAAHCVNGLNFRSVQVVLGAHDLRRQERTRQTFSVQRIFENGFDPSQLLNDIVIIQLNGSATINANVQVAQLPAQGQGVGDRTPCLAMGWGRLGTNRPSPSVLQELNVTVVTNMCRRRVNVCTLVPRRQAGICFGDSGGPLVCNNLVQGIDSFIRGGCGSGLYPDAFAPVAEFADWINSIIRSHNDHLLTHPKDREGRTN
Summary of the method: (§1)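 EcoM-G cells (cultures <3 months old) washed and seeded at 0.5×10^6 cells/ml without β-estradiol. After 24 h, compound added in Me₂SO (final 0.5%), then cells differentiated a further 24 h, harvested and lysed. NE assayed with 400 μM MeOSuc-AAPV-AMC, CG with 1 mM Suc-AAPF-pNA (405 nm, 5 min), Pr-3 with 10 μM internally quenched substrate (ex 328/em 393 nm), all from the same lysates. IC50 from four-parameter Hill fit.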

Cathepsin G [3] = biological target: T3, Cathepsin G (Mus musculus, UniProt P28293); assay: Inhibition of cathepsin G activation in beta-estradiol differentiated mouse EcoM-G cells after 24 hrs; assay type: cell-based; summary of the method: as §1
T3 sequence (P28293 whole entry): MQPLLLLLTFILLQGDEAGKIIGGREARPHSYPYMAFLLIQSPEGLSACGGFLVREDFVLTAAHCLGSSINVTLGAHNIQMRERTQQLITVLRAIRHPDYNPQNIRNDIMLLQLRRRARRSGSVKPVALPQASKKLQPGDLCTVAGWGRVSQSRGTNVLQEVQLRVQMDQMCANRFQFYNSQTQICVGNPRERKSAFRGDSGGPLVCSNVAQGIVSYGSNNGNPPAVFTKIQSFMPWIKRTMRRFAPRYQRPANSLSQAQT

Myeloblastin [4] = biological target: T4, Myeloblastin (Mus musculus, UniProt Q61096); assay: Inhibition of proteinase-3 activation in beta-estradiol differentiated mouse EcoM-G cells after 24 hrs; assay type: cell-based; summary of the method: as §1
T4 sequence (Q61096 whole entry): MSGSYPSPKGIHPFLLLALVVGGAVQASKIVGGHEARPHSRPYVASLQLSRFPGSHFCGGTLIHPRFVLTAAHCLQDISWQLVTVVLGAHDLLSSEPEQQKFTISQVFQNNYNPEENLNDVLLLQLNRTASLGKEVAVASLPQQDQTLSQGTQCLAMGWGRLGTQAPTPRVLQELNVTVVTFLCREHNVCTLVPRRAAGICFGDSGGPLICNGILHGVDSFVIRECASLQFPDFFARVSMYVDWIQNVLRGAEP

[5] = biological target: T5, Cathepsin G (Homo sapiens) (UniProt P08311); assay: Inhibition of human U937 cellular [35S]methionine-labeled cathepsin G binding to aprotinin by aprotinin-agarose silver-stained SDS-PAGE method; assay type: cell-based; settings: U-937, in the assay text read “SDS-PAGE fluorography” for “silver-stained SDS-PAGE”
T5 sequence (whole entry): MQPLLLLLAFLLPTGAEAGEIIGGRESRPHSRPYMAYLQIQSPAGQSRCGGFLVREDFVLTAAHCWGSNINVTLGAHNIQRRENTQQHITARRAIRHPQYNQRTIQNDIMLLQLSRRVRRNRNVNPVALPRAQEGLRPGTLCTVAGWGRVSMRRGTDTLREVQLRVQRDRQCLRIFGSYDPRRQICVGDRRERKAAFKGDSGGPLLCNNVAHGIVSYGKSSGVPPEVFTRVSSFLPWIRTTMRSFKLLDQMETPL

Procathepsin L = Procathepsin L (Homo sapiens, UniProt P07711); assay: Inhibition of human recombinant cathepsin L after 10 mins
Procathepsin L, sequence (P07711 whole entry): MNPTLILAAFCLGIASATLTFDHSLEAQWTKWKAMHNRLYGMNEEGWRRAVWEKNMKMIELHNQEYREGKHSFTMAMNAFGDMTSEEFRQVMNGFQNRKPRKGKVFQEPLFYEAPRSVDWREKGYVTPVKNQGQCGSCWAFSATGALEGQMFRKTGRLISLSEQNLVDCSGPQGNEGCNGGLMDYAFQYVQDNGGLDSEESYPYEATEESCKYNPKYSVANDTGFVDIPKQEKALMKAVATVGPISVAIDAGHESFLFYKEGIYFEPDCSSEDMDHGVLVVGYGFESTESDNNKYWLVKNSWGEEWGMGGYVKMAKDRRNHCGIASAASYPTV

Dipeptidyl peptidase 1 [6] = biological target: T1, Dipeptidyl peptidase 1; assay: Inhibition of cathepsin C in human U937 cells at 1 uM after 24 hrs; assay type: cell-based; settings: U-937
Summary of the method: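 U937 at 0.4×10^6 cells/ml exposed 24 h to compound (final Me₂SO 0.5%), washed, lysed in 25 mM MES pH 6.0, 50 mM NaCl, 5 mM DTT, 0.2% NP-40. Protein-normalised lysate diluted 1:10 and assayed with 50 μM Gly-Arg-AMC (twice Km) at room temperature. Residual cathepsin C activity.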

U-937 [7] = assay: Cytotoxicity against human U937 cells at 1 uM after 72 hrs annexin-V propidium iodide method; assay type: functional
Summary of the method: (§2)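 U937 plated at 0.4×10^6 cells/ml, compound in Me₂SO (final 0.5%). Cells harvested and re-seeded every 24 h in medium with freshly added inhibitor, for 72 h. Viability by annexin V-FITC/propidium iodide two-colour flow cytometry; cells negative for both stains counted viable.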

Pro-cathepsin H = biological target: T6, Pro-cathepsin H (Homo sapiens, UniProt P09668); assay: Inhibition of human recombinant cathepsin H after 10 mins
T6 sequence (P09668 whole entry): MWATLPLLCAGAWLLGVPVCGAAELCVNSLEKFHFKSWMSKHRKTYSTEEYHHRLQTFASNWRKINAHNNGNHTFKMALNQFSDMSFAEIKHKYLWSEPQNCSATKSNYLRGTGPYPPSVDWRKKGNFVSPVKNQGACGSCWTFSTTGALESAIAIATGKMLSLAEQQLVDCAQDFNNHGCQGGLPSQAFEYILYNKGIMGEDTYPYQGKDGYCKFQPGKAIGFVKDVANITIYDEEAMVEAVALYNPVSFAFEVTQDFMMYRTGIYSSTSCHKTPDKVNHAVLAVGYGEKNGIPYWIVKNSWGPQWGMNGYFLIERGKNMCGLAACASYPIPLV

Cathepsin G [8] = biological target: T7, Cathepsin G (Homo sapiens, UniProt P08311); assay: Blockade of cathepsin G processing in human U937 cells by densitometry; assay type: cell-based, U-937
T7 sequence (P08311 whole entry): T5 sequence (whole entry)
Summary of the method: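 U937 cells washed, plated at 2×10^6 cells/ml in methionine/glutamine-free RPMI, inhibitor or 0.5% Me₂SO added during 30 min starvation, pulsed with [³⁵S]methionine (10 μCi/ml) 30 min, re-seeded in complete medium with inhibitor and chased 3 h. Lysates bound to aprotinin-agarose 1 h at room temperature, SDS-PAGE and fluorography. CG band quantitated by densitometry as % inhibition vs vehicle.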

U-937 [9] = assay: Cytotoxicity against human U937 cells at 30 uM after 72 hrs annexin-V propidium iodide method; assay type: functional; summary of the method: as §2
Neutrophil elastase [10] = biological target: T8, Neutrophil elastase (Homo sapiens, UniProt P08246); assay: Blockade of neutrophil elastase processing in human U937 cells after 7 days by fluorogenic substrate cleavage assay; assay type: cell-based, U-937
T8 sequence (P08246 whole entry): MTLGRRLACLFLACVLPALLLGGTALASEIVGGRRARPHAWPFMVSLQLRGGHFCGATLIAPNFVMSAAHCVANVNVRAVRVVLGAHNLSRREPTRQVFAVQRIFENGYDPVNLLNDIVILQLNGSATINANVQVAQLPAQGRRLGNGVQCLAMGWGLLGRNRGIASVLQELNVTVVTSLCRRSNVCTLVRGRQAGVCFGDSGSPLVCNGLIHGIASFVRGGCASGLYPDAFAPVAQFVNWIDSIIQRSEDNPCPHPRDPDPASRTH
Summary of the method: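 U937 seeded at 1×10^5 cells/ml with vehicle or inhibitor, passaged and diluted 10-fold into fresh medium with compound on days 3 and 5, harvested day 7. Cells washed and lysed in 20 mM Tris pH 7.5, 100 mM NaCl, 0.2% NP-40. NE rate measured with 400 μM MeOSuc-AAPV-AMC (ex 370/em 450 nm, 10 min). % inhibition vs vehicle, four wells per point.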

Cathepsin G [11] = biological target: T7, Cathepsin G; assay: Inhibition of cathepsin G in human U937 cells; assay type: cell-based, U-937
[12] = biological target: Neutrophil elastase (Mus musculus) (UniProt Q3UP87); assay: Inhibition of neutrophil elastase in mouse EcoM-G cells
Myeloblastin [13] = biological target: T9, Myeloblastin (Homo sapiens, UniProt P24158); assay: Inhibition of proteinase-3 in human U937 cells; assay type: cell-based, U-937
T9 sequence (P24158 whole entry): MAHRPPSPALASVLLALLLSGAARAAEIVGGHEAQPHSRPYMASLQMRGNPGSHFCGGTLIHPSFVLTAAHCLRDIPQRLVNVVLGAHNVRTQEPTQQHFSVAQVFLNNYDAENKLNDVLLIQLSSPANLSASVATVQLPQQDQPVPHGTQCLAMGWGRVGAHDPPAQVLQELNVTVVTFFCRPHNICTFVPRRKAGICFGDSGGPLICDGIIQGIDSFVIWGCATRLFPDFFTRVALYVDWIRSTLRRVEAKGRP

Row | Structure (SMILES) | IC50 (Dipeptidyl peptidase 1 [1]) [µM] | IC50 (Cathepsin B) [µM] | IC50 (Cathepsin S) [µM] | IC50 (Neutrophil elastase [2]) [µM] | IC50 (Cathepsin G [3]) [µM] | IC50 (Myeloblastin [4]) [µM] | IC50 (Procathepsin L) [µM] | IC50 (Pro-cathepsin H) [µM] | IC50 (Cathepsin G [8]) [µM] | other results
1 | CC(C)C[C@@H](NC(=O)N1CCOCC1)C(=O)N[C@@H](/C=C/S(=O)(=O)c1ccccc1)CCc1ccccc1 | > 10 | 1.36 | 0.001 | 25.5 | 39.8 | 21.2 |  |  |  | 
2 | CCC[C@@H](NC(=O)N1C(=O)C(CC)(CC)[C@@H]1Oc1ccc(C(=O)N2CCN(C)CC2)cc1)c1ccc2c(c1)OCO2 |  |  |  |  |  |  |  |  |  | Activity [5]: inactive
3 | CCC[C@H](NC(=O)C(CC(C)C)NC(=O)c1ccc(-c2ccc(I)cc2)cc1)C(=O)[CH-][N+]#N (some centres undefined) | 0.45 | 0.065 | 0.009 |  |  |  | 0.01 |  |  | 
4 | [N-]=[N+]=CC(=O)[C@H](Cc1ccccc1)NC(=O)CN (H-Gly-Phe-CHN2) |  |  |  |  |  |  |  |  |  | inhibition (Dipeptidyl peptidase 1 [6]): 100%; Activity (U-937 [7]): 32%
5 | CS(=O)(=O)C[C@H](N[C@@H](c1ccc(Br)cc1)C(F)(F)F)C(=O)NC1(C#N)CC1 | > 10 | 0.28 | 0.01 | > 50 | > 50 |  | 0.43 | > 50 | > 50 | 
6 | N#[N+][CH-]C(=O)[C@H](Cc1ccccc1)NC(=O)CN | 0.051 | > 30 |  |  |  |  | 25.5 | 29 |  | 
7 | C[C@H](N)C(=O)N[C@@H](Cc1ccc(I)cc1)C(=O)C=[N+]=[N-] |  |  |  |  |  |  |  |  |  | inhibition (Dipeptidyl peptidase 1 [6]): 99.6%; Activity (U-937 [7]): 32%; Activity [5]: Active
8 | N#C[C@]1(NC(=O)C(N)Cc2cccs2)C[C@H]1c1ccccc1.O=C(O)C(F)(F)F (single isomer, unassigned) | > 30 | > 50 | > 50 | > 50 | > 50 | > 50 | > 50 | > 50 | > 50 | Activity (U-937 [9]): 98%; IC50 (Neutrophil elastase [10]): > 30 µM
9 | CC(C)C[C@H](NC(=O)[C@H]1O[C@@H]1C(=O)O)C(=O)NCCCCN=C(N)N [E-64] | 0.77 | 0.01 | 0.007 |  |  |  | 0.013 | 0.19 |  | 
10 | N#C[C@@]1(NC(=O)C(N)Cc2sccc2F)C[C@@H]1c1ccccc1 (some centres undefined) |  | > 50 | 33.4 | 0.15 | 0.69 | 0.15 | 15.5 | > 50 | 0.09 | IC50 (Cathepsin G [11]): > 10 µM; IC50 (Neutrophil elastase [10]): 0.17 µM; IC50 [12]: > 10 µM
11 | [N-]=[N+]=CC(=O)[C@H](Cc1ccc(I)cc1)NC(=O)CN (H-Gly-[Phe(4-I)]-CHN2) | 0.001 | 2.94 | > 50 |  |  |  | 29.5 | 9.8 |  | IC50 (Cathepsin G [11]): > 50 µM; IC50 (Myeloblastin [13]): > 50 µM; IC50 [12]: > 50 µM
12 | Cc1cc(C)cc(CC(NC(=O)C(c2ccccc2)c2ccccc2)C(=O)NCC#N)c1 (centres undefined) |  | 0.04 | 0.47 | > 50 | > 50 |  | 0.09 |  |  | 
13 | N#C[C@]1(NC(=O)[C@@H](N)Cc2ccccc2F)C[C@H]1c1ccccc1 | > 0.22 | > 3 | 1.6 | 5.49 | 17.6 | 4.55 | 0.56 |  | 1.2 | IC50 (Neutrophil elastase [10]): 1.9 µM
14 | N#C[C@]1(NC(=O)C(N)Cc2cncs2)C[C@H]1c1ccccc1 (some centres undefined) | 0.79 |  |  | 7.93 | > 50 |  |  |  |  | 
15 | CCOC(=O)[C@H]1O[C@@H]1C(=O)N[C@@H](CC(C)C)C(=O)NCCC(C)C [ALOXISTATIN] |  |  |  | > 10 | > 10 | > 10 |  |  | 1.1 | 
